Active and inactive are the calls of the source. No cut-off for these calls is given here.
What was measured:
[1] = (§1) Inhibition of collagen-induced platelet aggregation in human platelet preincubated for 5 mins followed by collagen-stimulation and measured after 6 mins by lumi-aggregometric method; assay type: functional, tissue-based
Outline: (§2)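 Light transmission aggregometry of washed human platelets (3x10^8/mL) preincubated 5 min with 2 mM CaCl2 plus compound (0.2 to 200 μM; DMSO 0.2% vehicle). Aggregation induced by TRAP-6 (5 μM) or collagen (1 μg/mL) and followed 6 min. IC50 from dose-response curves, mean ± SEM of three experiments. S.I. = IC50 TRAP-6/IC50 collagen.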

[2] = (§3) Inhibition of TRAP6-induced platelet aggregation in human platelet preincubated for 5 mins followed by TRAP6-stimulation and measured after 6 mins by lumi-aggregometric method; assay type: functional, tissue-based; outline: as §2
Platelet [3] = test: Cytotoxicity against human Platelet assessed as increase in LDH leakage at 200 uM after 10 mins by LDH assay; assay type: cell-based
Outline: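 Washed platelets (3x10^8/mL) incubated 10 min at 37°C with compound (200 μM), then centrifuged 800 x g for 8 min. Supernatant LDH kit read at 490 nm; 10% Triton X-100 served as positive control.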

[4] = Selectivity index, ratio of IC50 for inhibition of TRAP6-induced platelet aggregation in human platelet to IC50 for inhibition of collagen-induced platelet aggregation in human platelet; assay type: functional; outline: as §2
Platelet [5] = test: Antiplatelet activity in human Platelet assessed as inhibition of collagen-induced ATP secretion at 2 to 20 uM by Cell Titer-Glo luminescent cell viability assay; assay type: functional, cell-based; conditions: dose 2-20 µM
Platelet [6] = test: Antiplatelet activity in human Platelet assessed as mitochondrial membrane potential loss at 2 to 20 uM by TMRM staining based flow cytometric analysis; assay type: functional, cell-based; conditions: dose 2-20 µM
Outline: (§4)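 Washed platelets loaded with TMRM (100 nM), then incubated with DMSO 0.2%, compound or FCCP (1 μM) at 37°C for 20 min; ΔΨm by flow cytometry.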

Platelet [7] = test: Antiplatelet activity in human Platelet assessed as ROS production at 2 to 20 uM by DHE staining based flow cytometric analysis; assay type: functional, cell-based; conditions: dose 2-20 µM
Outline: (§5)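 Washed human platelets (5x10^7/mL) exposed to compounds with 10 μM dihydroethidium for 20 min at 37°C; ROS read by flow cytometry. Mean ± SEM of three experiments.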

[8] = Inhibition of TRAP6-induced platelet aggregation in human platelet preincubated for 5 mins followed by 10 uM TRAP6-stimulation and measured after 6 mins by lumi-aggregometric method relative to control; assay type: functional; conditions: time 11 min
Outline: (§6)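 Washed platelets (3x10^8/mL) preincubated 5 min with 2 mM CaCl2 plus compound, then challenged at maximal agonist level, 10 μM TRAP-6 or 2 collagen as printed. Transmission followed 6 min and compared with DMSO 0.2% control; n=3.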

Platelet [9] = test: Antiplatelet activity in human Platelet assessed as intracellular NADH level at 2 to 20 uM by fluorescence assay; assay type: functional, cell-based; conditions: dose 2-20 µM
Outline: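 NAD(P)H autofluorescence in resting washed platelets, excitation 340 nm and emission 428 nm. Mean ± SEM of n=3.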

Platelet [10] = test: Effect on platelet activation in human collagen/TRAP6-inducrd human Platelet assessed as positive subpopulation cells at 2 to 20 uM by annexin V-FITC staining based flow cytometric analysis; assay type: functional, tissue-based; conditions: dose 2-20 µM
Outline: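 Washed platelets (3x10^8/mL) preincubated 5 min with 2 mM CaCl2 plus compound and stimulated with collagen + TRAP-6. Diluted in annexin V binding buffer and stained with annexin V-FITC and anti-CD61-PE for 25 min in the dark; flow cytometry.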

Platelet [11] = test: Antiplatelet activity in human Platelet assessed as intracellular ATP level at 2 to 20 uM by Cell Titer-Glo luminescent cell viability assay; assay type: functional, cell-based; conditions: dose 2-20 µM
Outline: (§7)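 Intraplatelet ATP in resting washed human platelets measured by CellTiter-Glo luminescence following the kit instructions. Mean ± SEM of n=3 experiments.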

Platelet [12] = test: Antiplatelet activity in human Platelet assessed as inhibition of collagen-induced p-selectin protein expression at 2 to 20 uM by flow cytometric analysis; assay type: functional, cell-based; conditions: dose 2-20 µM
Platelet [13] = test: as §1; assay type: functional, tissue-based; conditions: time 11.0 min; outline: as §2
Platelet [14] = test: Antiplatelet activity in human Platelet assessed as inhibition of collagen-induced GP2a/3b activation at 2 to 20 uM by flow cytometric analysis; assay type: functional, cell-based; conditions: dose 2-20 µM
Platelet [15] = test: as §3; assay type: functional, tissue-based; conditions: time 11.0 min; outline: as §2
Platelet [16] = test: Antiplatelet activity in human Platelet assessed as intracellular calcium level at 2 to 20 uM preincubated for 5 mins and measured for 15 sec by Fluo-3-AM staining based assay; assay type: functional, cell-based; conditions: dose 2-20 µM
Outline: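 Washed platelets (5x10^7/mL) loaded with Fluo-3-AM (0.4 μM) for 30 min at RT, then given vehicle (DMSO 0.2%) or compound for 5 min. Baseline recorded 15 s, then FCCP (1 μM) added and read 60 s more by flow cytometry. Expressed relative to control.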

[17] = Inhibition of collagen-induced platelet aggregation in human platelet preincubated for 5 mins followed by 2 ug/ml collagen-stimulation and measured after 6 mins by lumi-aggregometric method relative to control; assay type: functional; conditions: time 11 min; outline: as §6
Platelet [18] = test: Antiplatelet activity in human Platelet assessed as mitochondrial membrane potential loss at 20 uM by TMRM staining based flow cytometric analysis; assay type: functional, cell-based; outline: as §4
Platelet [19] = test: Antiplatelet activity in human Platelet assessed as inhibition of TRAP6-induced GP2a/3b activation at 2 to 20 uM by flow cytometric analysis; assay type: functional, cell-based; conditions: dose 2-20 µM
Platelet [20] = test: Antiplatelet activity in human Platelet assessed as inhibition of TRAP6-induced CD63 expression at 2 to 20 uM by flow cytometric analysis; assay type: functional, cell-based; conditions: dose 2-20 µM
Platelet [21] = test: Antiplatelet activity in human Platelet assessed as inhibition of TRAP6-induced p-selectin protein expression at 2 to 20 uM by flow cytometric analysis; assay type: functional, cell-based; conditions: dose 2-20 µM
Platelet [22] = test: Antiplatelet activity in human Platelet assessed as inhibition of TRAP6-induced ATP secretion at 2 to 20 uM by Cell Titer-Glo luminescent cell viability assay; assay type: functional, cell-based; conditions: dose 2-20 µM
Platelet [23] = test: Antiplatelet activity in human Platelet assessed as increase in ROS production at 20 uM by DHE staining based flow cytometric analysis; assay type: functional, cell-based; outline: as §5
Platelet [24] = test: Antiplatelet activity in human Platelet assessed as decrease in intracellular ATP level at 20 uM by Cell Titer-Glo luminescent cell viability assay; assay type: functional, cell-based; outline: as §7

| SMILES | IC50 [1] | IC50 [2] | Activity (Platelet [3]) | Ratio IC50 [4] | also measured |
| --- | --- | --- | --- | --- | --- |
| CC1C=CC(CO)c2c(O)c3c(c(O)c21)C(C)(C)C=CC3=O (stereo not given) | 11.5 µM | 15.8 µM | Non-Toxic | 1.37 |  |
| CC1C=CC(CO)c2c(O)c3c(c(O)c21)C(=O)C=CC3(C)C (stereo not given) | 4.38 µM | > 100 µM | Non-Toxic | 22.83 |  |
| CCCCCCC1=CC(C)(C)c2c(O)ccc(O)c2C1=O |  |  | Toxic |  |  |
| O=C1C=CC2(CCCC2)c2c(O)c3c(c(O)c21)CC=CC3 | 25.5 µM | > 100 µM | Non-Toxic | 3.92 |  |
| O=C1C=CC2(CCCC2)c2c(O)ccc(O)c21 | 1.77 µM | > 100 µM | Non-Toxic | 56.5 | inhibition (Platelet [5]): Active; Activity (Platelet [6]): inactive; Activity (Platelet [7]): inactive; inhibition (INH) [8]: 100%; Activity (Platelet [9]): inactive; Activity (Platelet [10]): inactive; Activity (Platelet [11]): inactive; inhibition (Platelet [12]): Active; inhibition (Platelet [13]): Dose-dependent effect; inhibition (Platelet [14]): Active; inhibition (Platelet [15]): Dose-dependent effect; Activity (Platelet [16]): inactive; inhibition (INH) [17]: 100% |
| CC1(C)C=CC(=O)c2c(O)ccc(O)c21 | 14.3 µM | > 100 µM | Non-Toxic | 7 |  |
| CC1C=CC(COC(=O)C2CCCCC2)c2c(O)c3c(c(O)c21)C(C)(C)C=CC3=O (stereo not given) | > 100 µM | > 100 µM | Non-Toxic |  |  |
| CCCCCCCC1=CC(C)(C)c2c(O)ccc(O)c2C1=O |  |  | Toxic |  |  |
| Cc1c(C)c(O)c2c(c1O)C(=O)C=CC2(C)C | 12 µM | > 100 µM | Non-Toxic | 8.35 |  |
| CCCSc1nc(N[C@@H]2C[C@H]2c2ccc(F)c(F)c2)c2nnn([C@@H]3C[C@H](OCCO)[C@@H](O)[C@H]3O)c2n1 [TICAGRELOR] | 2 µM | 4 µM |  | 2 |  |
| CCC1(CC)C=CC(=O)c2c(O)c3c(c(O)c21)CC=CC3 | 17.1 µM | 11.9 µM | Non-Toxic | 0.69 | Activity (Platelet [18]): Active; inhibition (INH) [8]: 100%; Activity (Platelet [9]): inactive; inhibition (Platelet [19]): Active; inhibition (Platelet [20]): Active; Activity (Platelet [10]): inactive; inhibition (Platelet [21]): Active; inhibition (Platelet [13]): Dose-dependent effect; inhibition (Platelet [22]): Active; inhibition (Platelet [15]): Dose-dependent effect; Activity (Platelet [16]): inactive; Activity (Platelet [23]): Active; Activity (Platelet [24]): Active; inhibition (INH) [17]: 100% |
| CC1(C)C=CC(=O)c2c(O)c3c(c(O)c21)CC=CC3 | 20.6 µM | > 100 µM | Non-Toxic | 4.86 |  |
| CCC1(CC)C=CC(=O)c2c(O)ccc(O)c21 | 35.3 µM | 31.9 µM | Non-Toxic | 0.9 |  |
| CC1C=CC(COC(=O)C2CCCCC2)c2c(O)c3c(c(O)c21)C(=O)C=CC3(C)C (stereo not given) | > 100 µM | > 100 µM | Non-Toxic |  |  |
| CCCCCC1=CC(C)(C)c2c(O)ccc(O)c2C1=O |  |  | Toxic |  |  |

— ChEMBL document CHEMBL4765278, “Synthesis of antiplatelet ortho-carbonyl hydroquinones with differential action on platelet aggregation stimulated by collagen or TRAP-6” (Eur J Med Chem, 2020)
